Data published in ChEMBL document CHEMBL4706563, “Triphenylethylene analogues: Design, synthesis and evaluation of antitumor activity and topoisomerase inhibitors” (Eur J Med Chem, 2020).
Activity calls are given as the source filed them. The calls are words filed in the database; no cut-off is given here.

Columns and labels:
[1] = system: U-251; test: Antiproliferative activity against human U251 cells assessed as growth inhibition at 10 uM relative to control; format: functional; details: read-out: GI
Method in brief: (§1)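 NCI 60 human tumour cell line panel screen. Compounds tested at a single dose and growth inhibition (%) determined for each line.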

[2] = system: HEK293; test: Cytotoxicity against human HEK293 cells at 10^-7 M incubated for 24 hrs by MTT assay relative to control; format: cell-based; details: hek293, 24 h, 0.1 µM
Method in brief: (§2)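 HEK293 cells grown in low-glucose DMEM with 10% FBS, glutamine, penicillin/streptomycin at 37 °C, 5% CO2. Cells exposed to compound at 10^-4 to 10^-8 M for 24 h at 37 °C. MTT from 5 mg/mL stock added for 4 h at 37 °C in dark. Formazan dissolved in DMSO and read at 570 nm. % toxicity calculated relative to medium-only control wells. Three experiments, each in triplicate.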

[3] = system: Leukemia cell; test: Antiproliferative activity against human leukemia cells; format: functional
[4] = system: HEK293; test: Cytotoxicity against human HEK293 cells at 10^-6 M incubated for 24 hrs by MTT assay relative to control; format: cell-based; details: hek293, 24 h, 1 µM; method in brief: as §2
[5] = system: MCF7; test: Antiproliferative activity against human MCF7 cells assessed as growth inhibition at 10 uM relative to control; format: functional; details: read-out: GI
Method in brief: (§3)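 Single-dose screen run by the US National Cancer Institute across its 60-human tumour cell line panel. Each compound was tested at one concentration. Percent growth inhibition was recorded for each cell line.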

[6] = system: SK-MEL-28; test: Antiproliferative activity against human SK-MEL-28 cells assessed as growth inhibition at 10 uM relative to control; format: functional; details: read-out: GI; method in brief: as §1
[7] = system: EKVX; test: Antiproliferative activity against human EKVX cells assessed as growth inhibition at 10 uM relative to control; format: functional; details: read-out: GI; method in brief: as §3
[8] = system: MDA-MB-468; test: Antiproliferative activity against human MDA-MB-468 cells assessed as growth inhibition at 10 uM relative to control; format: functional; details: read-out: GI; method in brief: as §3
[9] = system: HEK293; test: Cytotoxicity against human HEK293 cells at 10^-8 M incubated for 24 hrs by MTT assay relative to control; format: cell-based; details: hek293, 24 h, 0.01 µM; method in brief: as §2
[10] = system: HOP-92; test: Antiproliferative activity against human HOP-92 cells assessed as growth inhibition at 10 uM relative to control; format: functional; method in brief: as §3
[11] = system: MOLT-4; test: Antiproliferative activity against human MOLT-4 cells assessed as growth inhibition at 10 uM relative to control; format: functional; details: read-out: GI; method in brief: as §3
[12] = Antiproliferative activity against human Non-small cell lung cancer cells; format: functional; details: Non-small cell lung cancer cell line; for CC50: read-out: LC50 (the source's name)
[13] = system: HEK293; test: Cytotoxicity against human HEK293 cells at 10^-4 M incubated for 24 hrs by MTT assay relative to control; format: cell-based; details: hek293, 24 h, 100 µM; method in brief: as §2
[14] = system: Hs-578T; test: Antiproliferative activity against human Hs-578T cells assessed as growth inhibition at 10 uM relative to control; format: functional; details: read-out: GI; method in brief: as §3
[15] = system: NCI-H23; test: Antiproliferative activity against human NCI-H23 cells assessed as growth inhibition at 10 uM relative to control; format: functional; details: read-out: GI; method in brief: as §3
[16] = system: T47D; test: Antiproliferative activity against human T47D cells assessed as growth inhibition at 10 uM relative to control; format: functional; method in brief: as §1
[17] = system: SK-MEL-5; test: Antiproliferative activity against human SK-MEL-5 cells assessed as growth inhibition at 10 uM relative to control; format: functional; details: read-out: GI; method in brief: as §1
[18] = system: HEK293; test: Cytotoxicity against human HEK293 cells at 100 uM incubated for 24 hrs by MTT assay relative to control; format: cell-based; details: hek293, 24 h; method in brief: as §2
[19] = system: HEK293; test: Cytotoxicity against human HEK293 cells at 10^-5 M incubated for 24 hrs by MTT assay relative to control; format: cell-based; details: hek293, 24 h, 10 µM; method in brief: as §2
[20] = system: DU-145; test: Antiproliferative activity against human DU-145 cells assessed as growth inhibition at 10 uM relative to control; format: functional; details: read-out: GI; method in brief: as §3
[21] = system: KM12; test: Antiproliferative activity against human KM12 cells assessed as growth inhibition at 10 uM relative to control; format: functional; details: read-out: GI; method in brief: as §3
[22] = system: NCI/ADR-RES; test: Antiproliferative activity against human NCI/ADR-RES cells assessed as growth inhibition at 10 uM relative to control; format: functional; details: read-out: GI; method in brief: as §3
[23] = system: SNB-19; test: Antiproliferative activity against human SNB-19 cells assessed as growth inhibition at 10 uM relative to control; format: functional; details: read-out: GI; method in brief: as §1
[24] = Antiproliferative activity against human CNS cancer cells; format: functional; details: CNS cell; for CC50: read-out: LC50 (the source's name)
[25] = Antiproliferative activity against human breast cancer cells; format: functional; details: Breast cancer cell line; for CC50: read-out: LC50 (the source's name)
[26] = system: SF-268; test: Antiproliferative activity against human SF-268 cells assessed as growth inhibition at 10 uM relative to control; format: functional; details: read-out: GI; method in brief: as §3

Structure (SMILES)	inhibition of growth at 10 µM [1]	GI50 [3]	TGI [3]	inhibition of growth at 10 µM [5]	inhibition of growth at 10 µM [6]	inhibition of growth at 10 µM [7]	inhibition of growth at 10 µM [8]	inhibition of growth at 10 µM [11]	GI50 [12]	TGI [12]	CC50 [12]	inhibition of growth at 10 µM [14]	inhibition of growth at 10 µM [15]	inhibition of growth at 10 µM [17]	inhibition of growth at 10 µM [20]	inhibition of growth at 10 µM [21]	inhibition of growth at 10 µM [22]	inhibition of growth at 10 µM [23]	GI50 [24]	TGI [24]	further results
C/C(=C(/c1ccccc1)c1ccc(OCC(O)CNCCN2CCOCC2)cc1)c1ccccc1 (stereo not given)	67.4%	2.19 µM	5.8 µM	55.4%	-86.2%	17.2%	46.9%	59%	4.19 µM	12.2 µM	36.3 µM	29.5%	16.8%	71%	32.2%	45.7%	19.8%	8.8%	2.81 µM	9.9 µM	Activity [2]: 5.43%; LC50 (concentration killing 50% of cells) [3]: 23.9 µM; Activity [4]: 7.04%; Activity [9]: 4.74%; inhibition of growth at 10 µM ([10]; read-out: GI): 40.9%; Activity [13]: 15.82%; inhibition of growth at 10 µM ([16]; read-out: GI): 10.7%; Activity [18]: 20%; Activity [19]: 13.73%; CC50 [24]: 25.2 µM; GI50 [25]: 3.69 µM; TGI [25]: 9.08 µM; CC50 [25]: 29.1 µM
CC/C(=C(\c1ccccc1)c1ccc(OCCN(C)C)cc1)c1ccccc1 [TAMOXIFEN]	95.2%	2.08 µM	6.42 µM	-10.3%	88.7%	40%	-13.3%	66.7%	4.01 µM	9.2 µM	2.6 µM	39.5%	39.7%	-95.2%	34.6%	75%	56.8%	47.4%	4.04 µM	10.6 µM	inhibition of growth at 10 µM [26]: 43.3%; growth inhibition (GI) [10]: inactive; growth inhibition (GI) [16]: inactive; CC50 [24]: 44.1 µM; GI50 [25]: 3.05 µM; TGI [25]: 10.4 µM; CC50 [25]: 2.83 µM
